This note sets out measurements from ChEMBL document CHEMBL1140228, “Identification of small molecular weight inhibitors of Src homology 2 domain-containing tyrosine phosphatase 2 (SHP-2) via in silico database screening combined with experimental assay” (J Med Chem, 2008).

The target in test [1] is T1, Tyrosine-protein phosphatase non-receptor type 11 (Homo sapiens) (UniProt Q06124).
T1 sequence (whole entry): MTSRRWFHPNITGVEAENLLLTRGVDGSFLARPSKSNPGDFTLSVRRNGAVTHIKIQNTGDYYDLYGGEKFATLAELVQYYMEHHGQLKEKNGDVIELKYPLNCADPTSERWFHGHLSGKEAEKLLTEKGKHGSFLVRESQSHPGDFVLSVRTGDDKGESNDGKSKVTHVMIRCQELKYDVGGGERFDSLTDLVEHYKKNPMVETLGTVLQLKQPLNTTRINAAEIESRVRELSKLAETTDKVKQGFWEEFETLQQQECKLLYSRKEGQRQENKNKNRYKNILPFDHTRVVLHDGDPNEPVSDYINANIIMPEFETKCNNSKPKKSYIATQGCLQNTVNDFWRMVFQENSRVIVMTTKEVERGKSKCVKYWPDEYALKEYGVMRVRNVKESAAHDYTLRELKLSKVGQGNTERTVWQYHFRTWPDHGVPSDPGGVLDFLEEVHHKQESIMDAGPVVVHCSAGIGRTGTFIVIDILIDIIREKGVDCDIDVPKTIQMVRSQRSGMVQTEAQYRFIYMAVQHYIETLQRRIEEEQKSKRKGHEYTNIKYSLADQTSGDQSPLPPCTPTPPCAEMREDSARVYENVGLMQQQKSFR
Briefly: Inhibition of GST-tagged SHP2 at 100 uM. The method, boiled down:
(§1)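 GST-SHP-2 PTP domain (0.5 μg) preincubated 30 min at room temperature with compound or DMSO in 25 mM Tris-HCl pH 7.4, 50 mM NaCl, 5 mM DTT, 2.5 mM EDTA. Orthovanadate (100 μM) served as positive control.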

In test [2] the target is T1, Tyrosine-protein phosphatase non-receptor type 11 (Homo sapiens). In words: Inhibition of GST-tagged SHP2. The method, boiled down:
as §1

Test [3] shares this target. Briefly: Inhibition of GST-tagged SHP2 at 200 uM. The gist of the method:
as §1

For test [4], the target named is Tyrosine-protein phosphatase non-receptor type 6 (Homo sapiens) (UniProt P29350). Briefly: Inhibition of GST-tagged SHP1.
Tyrosine-protein phosphatase non-receptor type 6 (Homo sapiens), sequence (P29350 whole entry): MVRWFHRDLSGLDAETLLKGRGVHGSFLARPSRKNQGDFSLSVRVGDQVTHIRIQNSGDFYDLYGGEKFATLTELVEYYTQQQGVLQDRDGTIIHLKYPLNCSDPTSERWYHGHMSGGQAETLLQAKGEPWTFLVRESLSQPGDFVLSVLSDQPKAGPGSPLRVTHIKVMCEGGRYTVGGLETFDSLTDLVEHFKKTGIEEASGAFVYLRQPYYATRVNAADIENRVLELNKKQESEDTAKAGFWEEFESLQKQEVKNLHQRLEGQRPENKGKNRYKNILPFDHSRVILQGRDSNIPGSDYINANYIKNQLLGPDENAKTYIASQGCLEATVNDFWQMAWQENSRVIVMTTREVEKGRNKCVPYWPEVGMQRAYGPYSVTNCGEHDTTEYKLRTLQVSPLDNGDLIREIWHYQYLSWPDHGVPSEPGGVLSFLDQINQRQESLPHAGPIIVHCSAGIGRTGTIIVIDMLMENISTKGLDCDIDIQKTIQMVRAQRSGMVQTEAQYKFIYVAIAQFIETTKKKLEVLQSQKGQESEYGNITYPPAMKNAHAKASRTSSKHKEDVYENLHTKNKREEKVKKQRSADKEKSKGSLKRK
The target of test [5] is T2, Tyrosine-protein phosphatase non-receptor type 2 (Homo sapiens) (UniProt P17706).
T2 sequence (whole entry): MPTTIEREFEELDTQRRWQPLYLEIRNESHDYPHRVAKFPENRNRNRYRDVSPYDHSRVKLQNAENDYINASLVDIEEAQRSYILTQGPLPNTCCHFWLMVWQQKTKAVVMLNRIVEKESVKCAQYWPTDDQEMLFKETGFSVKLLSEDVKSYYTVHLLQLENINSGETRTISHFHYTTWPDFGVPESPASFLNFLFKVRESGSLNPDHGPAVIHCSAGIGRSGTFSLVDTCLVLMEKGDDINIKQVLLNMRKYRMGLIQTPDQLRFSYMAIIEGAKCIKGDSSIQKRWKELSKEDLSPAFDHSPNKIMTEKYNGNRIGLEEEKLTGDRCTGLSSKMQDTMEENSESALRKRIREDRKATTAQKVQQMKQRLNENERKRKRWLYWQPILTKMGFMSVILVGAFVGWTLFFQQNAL
Briefly: Inhibition of GST-tagged TC-PTP.

For test [6], the target named is T3, Receptor-type tyrosine-protein phosphatase C (Homo sapiens) (UniProt P08575).
T3 sequence (whole entry): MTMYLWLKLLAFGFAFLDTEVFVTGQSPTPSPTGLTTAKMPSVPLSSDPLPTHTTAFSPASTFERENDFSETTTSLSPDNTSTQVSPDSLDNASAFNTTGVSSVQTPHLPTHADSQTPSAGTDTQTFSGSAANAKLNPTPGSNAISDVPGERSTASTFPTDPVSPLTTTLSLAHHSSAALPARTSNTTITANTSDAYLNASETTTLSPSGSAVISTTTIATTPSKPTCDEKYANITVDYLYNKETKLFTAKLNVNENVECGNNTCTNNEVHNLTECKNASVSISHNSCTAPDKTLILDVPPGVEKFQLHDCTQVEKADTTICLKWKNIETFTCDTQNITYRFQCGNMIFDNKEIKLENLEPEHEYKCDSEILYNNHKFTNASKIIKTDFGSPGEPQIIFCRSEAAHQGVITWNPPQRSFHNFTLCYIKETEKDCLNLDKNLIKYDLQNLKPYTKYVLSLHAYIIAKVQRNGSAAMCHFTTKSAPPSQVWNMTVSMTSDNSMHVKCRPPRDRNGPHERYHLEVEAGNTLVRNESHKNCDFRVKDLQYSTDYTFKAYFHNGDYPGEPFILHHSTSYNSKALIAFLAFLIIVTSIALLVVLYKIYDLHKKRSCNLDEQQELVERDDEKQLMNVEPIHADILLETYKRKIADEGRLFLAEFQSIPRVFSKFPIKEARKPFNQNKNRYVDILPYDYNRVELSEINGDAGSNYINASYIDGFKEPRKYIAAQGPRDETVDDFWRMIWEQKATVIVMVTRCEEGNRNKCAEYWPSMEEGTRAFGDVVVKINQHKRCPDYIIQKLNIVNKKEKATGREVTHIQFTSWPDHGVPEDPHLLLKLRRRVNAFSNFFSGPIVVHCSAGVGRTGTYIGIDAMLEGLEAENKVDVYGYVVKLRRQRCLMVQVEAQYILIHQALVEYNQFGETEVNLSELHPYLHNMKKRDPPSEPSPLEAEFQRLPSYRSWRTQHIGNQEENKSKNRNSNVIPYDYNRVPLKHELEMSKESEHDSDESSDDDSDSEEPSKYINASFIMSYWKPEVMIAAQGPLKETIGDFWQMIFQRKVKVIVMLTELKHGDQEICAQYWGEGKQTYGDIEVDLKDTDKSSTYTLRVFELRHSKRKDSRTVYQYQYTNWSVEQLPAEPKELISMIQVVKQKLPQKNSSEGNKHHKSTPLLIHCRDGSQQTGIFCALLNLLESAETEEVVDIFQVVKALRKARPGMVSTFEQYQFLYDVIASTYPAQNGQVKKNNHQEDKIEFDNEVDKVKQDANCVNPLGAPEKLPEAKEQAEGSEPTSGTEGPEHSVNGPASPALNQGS
Briefly: Inhibition of GST-tagged CD45.

For test [7], the target named is T4, Tyrosine-protein phosphatase non-receptor type 11 (Mus musculus) (UniProt P35235).
T4 sequence (whole entry): T1 sequence (whole entry) with M450V, A550V, K590R
In words: Inhibition of EGF-induced SHP2 activation in mouse embryonic fibroblasts by immunocomplex phosphatase assay. The gist of the method: (§2)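 WT or SHP-2 D61G/D61G knock-in MEFs starved overnight in serum-free medium, compound (100 μM) for the last 1 h, then EGF 10 min (50 ng/mL in methods, 20 ng/mL in legend). RIPA lysates (500 μg) immunoprecipitated with anti-SHP-2, washed in HNTG, then assayed by malachite green phosphatase assay.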

The test system of test [8] is T5, Tyrosine-protein phosphatase non-receptor type 11 (Mus musculus), P35235 [D61G].
T5 sequence (whole entry): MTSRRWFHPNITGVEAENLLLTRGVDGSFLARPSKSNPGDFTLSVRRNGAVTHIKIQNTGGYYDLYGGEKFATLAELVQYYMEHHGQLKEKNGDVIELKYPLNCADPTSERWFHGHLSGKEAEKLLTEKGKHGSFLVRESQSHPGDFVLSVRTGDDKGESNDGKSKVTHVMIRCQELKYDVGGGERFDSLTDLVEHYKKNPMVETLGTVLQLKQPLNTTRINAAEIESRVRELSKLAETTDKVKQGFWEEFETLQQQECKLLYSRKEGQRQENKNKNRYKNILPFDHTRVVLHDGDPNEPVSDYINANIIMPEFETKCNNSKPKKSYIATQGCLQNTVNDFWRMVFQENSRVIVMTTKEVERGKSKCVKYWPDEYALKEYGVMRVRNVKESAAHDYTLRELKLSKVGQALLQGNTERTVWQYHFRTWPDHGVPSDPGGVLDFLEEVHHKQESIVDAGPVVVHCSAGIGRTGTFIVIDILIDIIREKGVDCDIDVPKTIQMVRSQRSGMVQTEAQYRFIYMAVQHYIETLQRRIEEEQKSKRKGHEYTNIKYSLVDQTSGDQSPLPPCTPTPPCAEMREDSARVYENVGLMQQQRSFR
In words: Inhibition of EGF-induced SHP2 D61G mutant activation in mouse embryonic fibroblasts by immunocomplex phosphatase assay. The method, boiled down:
as §2

The target of test [9] is T4, Tyrosine-protein phosphatase non-receptor type 11 (Mus musculus). In words: Inhibition of SHP2 assessed as blockade of IL3-induced ERK1/ERK2 activation in mouse Ba/F3 cells by immunoblotting. The format is cell-based. Particulars: BaF3. The method, boiled down:
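Ba/F3 cells deprived of IL-3 for 8 h, treated with compound 1 h before stimulation with IL-3 (2 ng/mL), and harvested at several times. Lysates immunoblotted for phospho-Erk, then stripped and reprobed for pan-Erk as loading control.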
In general terms: In western blotting, separated proteins are transferred to a membrane and probed.

Test [10] has as its system BaF3. In words: Antiproliferative activity against IL3-stimulated mouse BA/F3 cells assessed as decrease in cell growth after 72 hrs by MTS assay. The format is functional, cell-based. The method, boiled down: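 Ba/F3 (IL-3-dependent murine pro-B line) seeded at 2×10⁴ cells/well in RPMI-1640 with 10% FBS and mouse IL-3 (1 ng/mL), plus compound at 100 or 200 μM or DMSO. Cell number read by MTS after 72 h.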
Background: Tetrazolium dyes change colour on reduction, which living cells bring about.

Test [11] concerns the target T1, Tyrosine-protein phosphatase non-receptor type 11 (Homo sapiens). In words: Binding affinity to SHP2 PTP domain assessed as quenching of enzyme fluorescence by fluorescence titration assay. The method, boiled down: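 Tryptophan fluorescence quenching of GST-SHP-2 PTP domain held at 3 μM in 20 mM Tris-HCl pH 7.5, titrated with increasing compound. Excitation 295 nm, emission 360–500 nm. Compound-alone fluorescence subtracted. Intensities are relative, not corrected for detector response.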

Structures are written as SMILES. Changes are numbered by the printed parent chain. Calls of active or inactive are those of the source. The rule behind the calls is not given here.

Take `NNc1ccc(S(=O)(=O)O)cc1`: in test [1], the inhibition (commonly the drop in the measured response relative to a control, in per cent) stood at 70%. Also, the Activity entry in test [2] is “Dose-dependent effect”. Moreover, the result in test [3] and in test [4] was Active. Further, the result in test [5] and in test [6] was inactive.
In test [1], `NS(=O)(=O)c1ccc(CCNC(=O)c2ccc(Cn3c(=S)[nH]c4ccc(Br)cc4c3=O)cc2)cc1` showed an inhibition of 55%. In addition, the Activity result in test [2] is “Dose-dependent effect”. For the same molecule, the outcome in test [7], in test [8], in [9], in [10] and in [11] was Active.
With `CSc1ccc(C2C(C#N)=C(N)Oc3[nH]nc(-c4ccccc4Cl)c32)cc1` (stereo unspecified), the Activity result in test [2] is “Dose-dependent effect”. Besides, in test [11], the outcome was Active.
Regarding `NC(N)=NN[C@@H]1O[C@H](CO)[C@@H](O)[C@H](O)[C@H]1O`, the Activity result in [2] was “Dose-dependent effect”. In addition, in test [11], the result was inactive.
On the same counts, the results for `CNC(=S)NNC(=O)CSCCS(=O)(=O)c1ccccc1` are “Dose-dependent effect” and “inactive”.
In turn, `O=C(CCCn1c(=O)c2cccn2c2cccnc21)NCc1ccccc1F` came in with an inhibition in test [1] of 45%. The Activity result in test [2] was “Dose-dependent effect”.
For `CNC(=S)NNC(=O)c1csc(-c2cccs2)n1`, in test [1], the inhibition was 40%. For the same molecule, the Activity entry in test [2] is “Dose-dependent effect”.
Regarding `CCc1ccc(OCC(=O)Nc2ccc(S(N)(=O)=O)cc2)cc1`, the Activity result in [2] is “Dose-dependent effect”. Moreover, in test [11], the result was inactive.
In turn, `Cc1cc(C)c2c(c1)[nH]c1nnc(SCC(=O)NCc3cccs3)nc12` gave an inhibition in [1] of 50%. Further, the Activity entry in test [2] is “Dose-dependent effect”. In addition, the outcome in [7], in test [8], in test [9] and in test [11] was Active.
